Reference: article PMC10921549 (Journal of Agricultural and Food Chemistry, 2024)
Blank lines part the entries; values can stand above or below the compound they belong to.

How the values were obtained:
OR8H1 = target: T1, OR8H1 (Homo sapiens, UniProt Q8NGG4); test: HEK-293 cell-based cAMP luminescence; conditions: for agonist validation by concentration–response relation on OR8H1: human OR8H1; for KFO library screening response of OR8H1 (2σ-threshold): each KFO 300 μmol/L, normalized to OR8H1 response to 30 μmol/L TDN
T1 sequence (Q8NGG4 1-311): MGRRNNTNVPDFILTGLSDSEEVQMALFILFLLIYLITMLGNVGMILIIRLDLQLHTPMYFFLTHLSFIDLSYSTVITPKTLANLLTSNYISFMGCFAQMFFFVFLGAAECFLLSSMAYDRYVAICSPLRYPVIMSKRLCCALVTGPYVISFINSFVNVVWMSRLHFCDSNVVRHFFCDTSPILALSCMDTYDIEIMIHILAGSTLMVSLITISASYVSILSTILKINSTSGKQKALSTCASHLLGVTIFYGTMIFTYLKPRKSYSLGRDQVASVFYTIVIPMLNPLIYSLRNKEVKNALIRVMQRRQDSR
Method in brief: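 In HEK-293 cells expressing recombinant human OR8H1 with GloSensor cAMP luciferase, each of 180 GC-pure food odorants is applied at 300 μmol/L (n = 1, triplicate). After basal subtraction, mock is subtracted and responses are normalized to the 30 μmol/L reference agonist signal; the hit threshold is 2σ. For concentration–response, EC50 comes from a nonlinear Hill fit (slope ≤2.9, weighted by 0.1/SD). Results are mean ± SD.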

ptOR8H1 = test: HEK-293 cAMP luminescence assay, chimp ortholog ptOR8H1; format: cell-based, Pan troglodytes (chimpanzee); conditions: for response of chimp orthologue (concentration–response): ptOR8H1
Method in brief: (§1)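 HEK-293 cells (37 °C, 5% CO2, 100% humidity; high-glucose DMEM, 10% FBS, 2 mM L-glutamine, penicillin/streptomycin) transiently express the OR ortholog with a GloSensor cAMP luciferase, and luminescence is read after odorant application. Basal signal is subtracted, data are normalized to a reference odorant–receptor maximum, and mock is subtracted. EC50 comes from a Hill fit weighted by 0.1/SD, with slope ≤2.9. Results are mean ± SD; surface expression is checked by flow cytometry.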

[1] = system: 386 human OR types and 380 of their most frequent variants; test: Screening of TDN against OR library of 766 cDNAs; format: cell-based; conditions: 100 μmol/L TDN, 766 OR cDNAs
ecOR8H1 = test: HEK-293 cAMP luminescence assay, horse ortholog ecOR8H1; format: cell-based, Equus caballus (horse)
Method in brief: as §1

[2] = cited from earlier work
OR2W1 = conditions: present study and ref 50; cited from earlier work

SMILES: CC(=O)c1ccc2ccccc2c1 [2-acetylnaphthalene]
- agonist validation by concentration–response relation on OR8H1 (OR8H1): agonist for OR8H1

SMILES: C=C(C)c1ccc(C)cc1 [Compound 1, 1-methyl-4-(prop-1-en-2-yl)benzene]
- EC50 (OR8H1): 336 ± 74.9 µM

SMILES: CC(=O)OCCc1ccccc1 [2-phenylethyl acetate]
- KFO library screening response of OR8H1 (2σ-threshold) (OR8H1): did not activate OR8H1

SMILES: CC(C)c1ccc(C=O)cc1 [Compound 7, 4-Propan-2-ylbenzaldehyde]
- activation of OR2W1 (OR2W1): did not activate
- EC50 (OR8H1): 92 ± 11.7 µM
- response of chimp orthologue (concentration–response) (ptOR8H1): responded

SMILES: CCCc1ccc(O)c(OC)c1 [Compound 5, 2-methoxy-4-propylphenol]
- odor threshold (OT in water/EtOH (60/40)) ([2]; water/EtOH (60/40)): 1.9 ^b[35] μg/kg

SMILES: C=CCc1ccc(OC)c(OC)c1 [Compound 2, 1,2-dimethoxy-4-prop-2-enylbenzene]
- activation of OR2W1 (OR2W1): did not activate
- EC50 (OR8H1): 114 ± 20.1 µM

Continued, in another order:

- EC50 (OR8H1): 147 ± 8.64 µM
SMILES: COc1nccnc1C(C)C [Compound 3, 2-methoxy-3-propan-2-ylpyrazine]

- EC50 (OR8H1): 206 ± 80.8 µM
SMILES: CC1=CCC(C(C)(C)S)CC1 (stereo not drawn) [Compound 8, 2-(4-methylcyclohex-3-en-1-yl)propane-2-thiol]
- response of chimp orthologue (concentration–response) (ptOR8H1): responded

- EC50 (OR8H1): 32 ± 6.09 µM
- EC50 (ptOR8H1; chimp ptOR8H1 in HEK-293, n = 3): 37.8 ± 29.1 µM
SMILES: Cc1ccc2c(c1)C=CCC2(C)C [TDN, 1,1,6-trimethyl-1,2-dihydronaphthalene]
- receptor activation above 3σ-threshold in OR library screening [1]: exclusively activated a single OR above a 3σ-threshold: OR8H1
- response of horse orthologue to TDN (ecOR8H1): nonresponding
- response of chimp orthologue (concentration–response) (ptOR8H1): responded
- efficacy lower than at the human receptor (ptOR8H1; ptOR8H1 versus human OR8H1): ~7 fold
- odor (detection) threshold in Riesling wine ([2]; Riesling wine): 2.3 µg/L
- odor threshold, originally reported [2]: 20 µg/L
- detection threshold ([2]; spiked model wine): 2 µg/L

- EC50 (OR8H1): 193 ± 9.52 µM
- KFO library screening response of OR8H1 (2σ-threshold) (OR8H1): false-negative responder
- agonist validation by concentration–response relation on OR8H1 (OR8H1): agonist of OR8H1
SMILES: C=C(C)[C@@H]1CC=C(C)C(=O)C1 [Compound 6, (5R)-2-methyl-5-prop-1-en-2-ylcyclohex-2-en-1-one]
